The list is not random: actives were taken first. Their share in the collection is about 2.4%.
E-selectin induc = E-selectin induction in HUVECs, primary screen, imaging, HUVEC, immunofluorescence imaging, single point. activation, % at 7.58 µM. P16581. hit rate 0.37% among 260,000. normalized: neutral wells 0, TNF-alpha wells 100;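 active means mean E-selectin-positive cell signal at least 10% of the positive control, reached in at least 60% of replicates, without over 20% cell loss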
Target sequence (P16581 whole entry, looked up): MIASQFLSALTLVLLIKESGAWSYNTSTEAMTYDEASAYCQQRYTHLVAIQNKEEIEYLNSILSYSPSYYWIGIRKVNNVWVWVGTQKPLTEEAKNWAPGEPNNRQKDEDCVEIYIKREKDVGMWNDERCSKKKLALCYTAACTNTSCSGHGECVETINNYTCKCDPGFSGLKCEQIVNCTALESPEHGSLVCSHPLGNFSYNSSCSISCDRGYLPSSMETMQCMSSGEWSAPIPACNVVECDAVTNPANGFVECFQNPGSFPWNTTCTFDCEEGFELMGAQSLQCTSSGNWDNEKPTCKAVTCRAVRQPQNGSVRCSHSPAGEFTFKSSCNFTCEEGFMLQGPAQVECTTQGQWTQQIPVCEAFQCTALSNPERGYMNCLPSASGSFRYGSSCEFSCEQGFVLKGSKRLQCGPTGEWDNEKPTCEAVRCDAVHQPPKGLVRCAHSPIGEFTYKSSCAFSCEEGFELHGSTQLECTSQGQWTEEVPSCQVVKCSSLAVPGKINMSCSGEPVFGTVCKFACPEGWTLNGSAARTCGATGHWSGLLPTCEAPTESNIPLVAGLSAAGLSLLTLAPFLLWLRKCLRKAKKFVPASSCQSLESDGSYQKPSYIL
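material = human umbilical vein endothelial cells (HUVEC), E-selectin induction | quantity = 3,000 cells/well | medium = EGM-2 growth medium on 0.1% gelatin-coated wells | technique = immunofluorescence imaging | read-out basis = % PE-positive cells | control set = TNF-alpha positive control, DMSO neutral control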
EWS-Fli block = EWS/Fli-driven NR0B1 reporter inhibitors, primary screen, A673 cells, NR0B1 luciferase, luminescence, MLPCN library. hit rate 0.67% among 350,000. inhibition, % at 12.6 µM. viability-normalised;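 active means mean inhibition of at least 50% after viability correction, with every replicate also passing that limit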;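 further: firefly luciferase signal divided by Alamar Blue viability fluorescence both relative to DMSO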
LGR2 antag = inhibitors of bursicon-induced LGR2 CRE-luciferase signal, primary screen, cell-based, HEK293, CRE-luciferase reporter, bursicon stimulation. bursicon-stimulated, 4 h. inhibition, % at 9.99 µM. Drosophila bursicon receptor LGR2 (rickets). AID 720647, 2013. hit rate 0.35% among 380,000;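 active means drop in luminescence signal, shown as inhibition above about 50% in the replicate tests, limit read from the data, passing the limit was not always enough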;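 further: agonist challenge used bursicon conditioned medium at about half maximal strength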
rRNA inh HTS = reduced GFP signal of wild-type E. coli, primary screen, bacterial rRNA inhibitor project, GFP/RFP fluorescence, OD600, single point; E. coli WT GFP vs humanized-ribosome RFP mutants, 24 h; hits give low values; DMSO median 0, no signal -100; GFP signal change (wild-type ribosome), % (concentration not given with the values); hit rate 1.6% among 350,000;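 active means significant combined selectivity score with lowered wild-type GFP, culture density cut under 30%, mutant RFP and density less affected; inactive means any of these conditions unmet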
The depositor's hits bear a star; ? = inconclusive; / = no result shown; ! = not active in a repeat.

SMILES	E-selectin induc	EWS-Fli block	LGR2 antag	rRNA inh HTS
COc1cc(/C=C/C(=O)OCC(=O)N2CCCc3ccccc32)ccc1O	/	6	-8	/
C[C@@H]1CN([C@H](C)CO)C(=O)Cc2cc(NS(=O)(=O)c3ccccc3)ccc2O[C@@H]1CN(C)Cc1ccc(C(F)(F)F)cc1	47*	/	-16	3
CCOc1ccc(-c2ccc(SCC)nn2)cc1	0	-4	59*	4
Cn1c(N)c(C(=O)COC(=O)/C=C/c2ccc(F)cc2)c(=O)n(C)c1=O	/	-32	11	3
CNC(=S)Nc1ccc(-c2nc3ccc(C)cc3s2)cc1	3	-7	53*	-48
CC[C@H](CO)Nc1nc(Nc2cccc(Cl)c2)c2ncn(C(C)C)c2n1	0	4	58*	-13
CC(Nc1ccc(Cl)c(Cl)c1)C(=O)NN (stereo not given)	3	11	-4	-26*
CO[C@H]1CN(C)C(=O)c2cc(C#N)ccc2OC[C@@H]2O[C@@H](CC[C@H]2OC)CCN(C)C(=O)[C@H]1C	0	1	-31	-1
O=C(NCc1ccccc1)c1ccc(Br)o1	0	-2	-20	9
COc1ccc(-c2nnn(CC(=O)N3CCN(c4ccccc4OC)CC3)n2)cc1OC	2	-3	-1	-17*
O=c1[nH]c(=O)n(C2CC(O)C(CO)O2)cc1Br (stereo not given)	1	25	-17	1
C[C@@H]1CN([C@H](C)CO)C(=O)c2cccc(NC(=O)C3CCOCC3)c2O[C@@H]1CN(C)Cc1ccc(Oc2ccccc2)cc1	380*	11	5	0
CSCC(=O)N1CCCC(N2CCN(c3ccc(F)cc3)CC2)C1 (stereo not given)	1	-12	-7	0
CCN1CCN(Cc2ccc(NC(=O)c3ccc(C)c(NC(=O)c4c[nH]c5cc(C(F)(F)F)ccc5c4=O)c3)cc2C(F)(F)F)CC1	-7	63*!	?	3
CCNC(=S)N(CCc1c(C)[nH]c2ccc(F)cc12)Cc1cccnc1	/	-1	8	-27*
C[C@@H]1CN([C@H](C)CO)C(=O)c2cc(NC(=O)CCN3CCOCC3)ccc2O[C@H]1CN(C)C	/	-4	-27	2
Cc1nc2ccc(Br)cc2c(=O)n1Cc1cccs1	/	8	-18	-32*
Cc1cccc(-c2ccc([C@@H]3[C@H](CO)N4CCCCN(S(=O)(=O)c5cccc(C)c5)C[C@@H]34)cc2)c1	-1	-5	15	-28*
CNC(=O)c1ccc(-c2cc3onc(-c4ccccc4)c3c(=O)n2C)cc1	0	-133	-30	-28*
CCCCOC(=O)C1CN(c2ccccc2)N=C1C(C)=O (stereo not given)	-1	-7	5	-32*
Cc1ccc2nc(NC(=O)CN3C(=O)C4CC=CCC4C3=O)sc2c1 (stereo not given)	1	-14	11	-25*
C[C@@H]1CN([C@H](C)CO)C(=O)Cc2cc(NC(=O)c3ccncc3)ccc2O[C@H]1CN(C)CC1CCCCC1	0	0	-5	0
Cn1cc(CNCc2cn(C)nc2-c2ccc(C3CCCCC3)cc2)cn1	/	4	-10	-20*
O=C(O)c1ccc(Nc2nc3c(s2)CCCC3)cc1	/	67*	?	-4
O=C(Nc1cccc(NC(=O)c2cccs2)c1)c1ccc2c(c1)OCO2	-3	-11	11	-34*
SMILES	E-selectin induc	EWS-Fli block	LGR2 antag	rRNA inh HTS
CC(=O)NNC(=S)Nc1cccc(F)c1	51*	-22	-13	12
Nc1cccnc1Oc1ccccc1F	1	-14	/	5
CN=c1scc(-c2ccco2)n1/N=C/c1ccc(O)c(O)c1	/	15	-3	-12
Cc1cccc2c(=O)cc(C)n(CC(N)=O)c12	6	-3	-2	-28*
C[C@H](CO)N1C[C@H](C)[C@H](CN(C)Cc2ccc(Cl)c(Cl)c2)Oc2c(NS(=O)(=O)c3cn(C)cn3)cccc2C1=O	38*	4	-7	-3
COc1ccc(-c2csc(NC(=O)Nc3ccccc3)n2)cc1	0	-6	-19	-10
Nc1nc(-c2ccc([N+](=O)[O-])cc2)cs1	/	/	1	/
CC1(C)CC2CC(C)(CN2Cc2c(O)ccc3ccccc23)C1 (stereo not given)	/	10	8	-19
CCOC(=O)c1ccc(NC(=O)c2nc[nH]c2C(=O)NCCNC(=O)c2[nH]cnc2C(=O)Nc2ccc(C(=O)OCC)cc2)cc1	0	60*	-1	19
O=C(NCC[C@H]1CC[C@H](NS(=O)(=O)Cc2ccccc2)[C@@H](CO)O1)C1CC1	1	1	2	1
O=C(c1cc(-c2ccc(Cl)cc2Cl)on1)N1CCCCCC1	0	-5	-34	-23
CC(=O)N(C)C[C@@H]1Oc2ccc(NS(C)(=O)=O)cc2CC(=O)N(C)C[C@@H]1C	/	/	/	2
CC(C)Cn1c(N)c(C(=O)COC(=O)c2cccc(Cl)c2)c(=O)n(C)c1=O	/	-4	9	-28*
Cc1noc(C)c1NC(=O)Nc1cccc2c1O[C@@H](CN(C)Cc1ccccc1)[C@@H](C)CN([C@@H](C)CO)C2=O	0	2	-7	3
CCC(=O)N1CC(=O)N2[C@H](CO)[C@@H](c3ccc(C#CC(C)C)cc3)[C@H]2C1	/	/	/	4
O=C(CCCn1c(=O)c2ccccc2n(CC(=O)N2CCN(c3ccccc3)CC2)c1=O)NCc1ccco1	43*	-3	-10	7
C[C@@H]1CN([C@@H](C)CO)C(=O)c2cc(N(C)C)ccc2O[C@@H](C)CCCCO[C@H]1CN(C)S(=O)(=O)c1cccs1	0	0	-6	-3
Cc1cc(C)nc(/N=C(\N)Nc2cccc(OCc3ccccc3)c2)n1	/	53*	34	-30
O=C(N[C@H]1C=C[C@H](CC(=O)N2CCOCC2)O[C@@H]1CO)c1cccc(F)c1	0	-2	5	0
O=C(c1ccc(Cl)cc1)C(CN1CCCC1)c1ccccc1 (stereo not given)	/	65*	14	-9
Cc1ccc(Oc2ccc(Cl)cc2N)cc1	/	-48	-44	-57
COc1cccc(N2CCN(C(=O)CCSCc3ccccc3F)CC2)c1	/	-5	1	-35*
Cc1ccc(NS(=O)(=O)c2ccc3c(c2)NC(=O)CCS3)cc1C	/	/	4	-26*
O=C(Nc1ccc(C(=O)OC[C@@H]2CCCN3CCCC[C@H]23)cc1)c1cccc(Br)c1	/	0	7	-44*
O=C(NCCc1ccc(C(F)(F)F)cc1)C1CCC(=O)N(CCCc2ccccc2)C1 (stereo not given)	/	1	9	-46*
COc1ccc(Cc2nc3ccc(C(=O)NCc4cc(C)no4)cc3o2)cc1OC	/	-9	10	7
Cc1ccc(NS(=O)(=O)c2ccc(-c3csc(C)n3)s2)c(C)c1	0	1	-2	-38*
C[C@@H]1CN([C@H](C)CO)C(=O)c2cc(NC(=O)Nc3cccc4ccccc34)ccc2O[C@@H](C)CCCCO[C@@H]1CN(C)C(=O)NC1CCCCC1	1	-4	14	-3
CC(C)CC#Cc1ccc([C@H]2[C@H](CO)N3C(=O)CN(S(C)(=O)=O)C[C@@H]23)cc1	/	/	/	5
O=S(=O)(NC(=S)c1ccccc1)c1ccccc1	2	-6	/	/
